Measured values from different studies.
Lines come from different studies, so protocols differ.
MMP7: Matrilysin (MMP7, Homo sapiens, UniProt P09237)

C#Cc1n[nH]c2c(-c3cn([C@@H](C)c4ccccn4)c(=O)[nH]c3=O)cc(F)cc12 — inhibition (Tyrosine-protein kinase receptor UFO (AXL, Homo sapiens, UniProt P30530); enzyme activity, inhibitor; 0.1 µM): 13.4%
Cc1nn(C)cc1-c1nc2c(N3CCN(Cc4ccc(Cl)cc4)CC3)c(Cl)cnc2[nH]1 — remaining binding (Serine/threonine-protein kinase 32A (STK32A, Homo sapiens, UniProt Q8WU08); binding, competition with immobilised ligand; 1 µM): 100%
CCOC(=O)c1ccc(OC(=O)CCCCCNC(=N)N)cc1 — inhibition (MMP7; enzyme activity, inhibitor; 10 µM): 3%
Cc1cc(=O)oc2cc(NC(=O)[C@H](CCCNC(=N)N)NC(=O)[C@H](CCCNC(=N)N)NC(=O)[C@@H](NC(=O)[C@H](CCCNC(=N)N)NC(=O)OC(C)(C)C)C(C)C)ccc12 — Km (Furin (FURIN, Homo sapiens, UniProt P09958); enzyme activity, substrate, fluorescence): 44.6 µM
N=C(N)c1ccc2cc(OC(=O)c3ccc(N=C(N)N)cc3)ccc2c1 — inhibition (MMP7; enzyme activity, inhibitor; 10 µM): 5%
O=c1ccc2ccc3occc3c2o1 — activity vs control (Aldehyde dehydrogenase 1A1 (ALDH1A1, Homo sapiens, UniProt P00352); enzyme activity, inhibitor, absorbance; 10 µM): 61%
Nc1ncc(-c2nc(N3CCOCC3)nc(N3CCOCC3)n2)c(C(F)F)n1 — remaining binding (Serine/threonine-protein kinase 17B (STK17B, Homo sapiens, UniProt O94768); binding, competition with immobilised ligand; 10 µM): 85%
COc1ncccc1-c1cnn2ccc(N3CCN(C(=O)OC(C)C)CC3)nc12 — remaining binding (Phosphatidylinositol 4-phosphate 5-kinase type-1 gamma (PIP5K1C, Homo sapiens, UniProt O60331); binding, competition with immobilised ligand; 1 µM): 53%
